The test system of data set [1] is PC-3M. The data set can be described thus: Inhibition of cell migration at human PC-3M cells measured after 5 days by Hoechst 33342 staining based microscopic method. The data set is classed as functional. Particulars: 120 h.
A short description of data set [2]: Microsomal stability in CD1 mouse liver microsomes assessed as half life measured upto 60 mins in presence of NADPH by LC-MS analysis. Particulars: mouse, microsomes, 1 h. For orientation: Liver microsomes are vesicles of endoplasmic reticulum, rich in cytochrome P450 enzymes.
Data set [3] in a line: Permeability of the compound at pH 7.4 incubated for 30 mins by UV plate reader based PAMPA assay. Particulars: pampa, pH 7.4, 0.5 h.
Data set [4] concerns PC-3M. The data set can be described thus: Antiproliferative activity against human PC-3M cells expressing PTB/GFP fusion protein assessed as cell growth inhibition and measured every four hrs for 130 hrs by IncuCyte zoom live cell analysis. The data set is classed as functional, cell-based. The gist of the method:
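PC3M-PTB1-GFP cells in DMEM/10% FBS, seeded at 1.25×10^4 cells/ml and left overnight at 37 °C, 5% CO2. Compound added to give 11 final concentrations, 10 nM to 20 μM. Brightfield images taken every 4 h for about 130 h; percent confluence measured.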

The subject of data set [5] is PC-3M. Description: Anticancer activity in human PC-3M cells expressing PTB/GFP fusion protein assessed as perinucleolar compartment disassembly and measured after 24 hrs by Hoechst 33342 staining based microscopic method. In kind it is functional, cell-based. Particulars: read-out: IC50. The gist of the method:
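Imaged by high-content microscopy. Nuclei with PNC spots ≥3 and >0 scored positive. PNC prevalence % = PNC-positive nuclei/total nuclei ×100, normalized to DMSO (0% activity) and 0% PNC (−100%). IC50 from concentration-response.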

Here are results for two compounds from ChEMBL document CHEMBL5154945, “Discovery and Optimization of Pyrrolopyrimidine Derivatives as Selective Disruptors of the Perinucleolar Compartment, a Marker of Tumor Progression toward Metastasis” (J Med Chem, 2022).

Each structure is given as a SMILES string. pIC50: −log10 of the molar value. Active and inactive are the calls of the source. The calls are words filed in the database; no cut-off is given here. Some results are limits rather than exact numbers.

`O=C(Nc1cccnc1)c1cccs1` showed an AC50 in the data set on PC-3M [1] of 1980 nM. That is a single-digit micromolar value.

`N=c1c2c(-c3ccccc3)cn(Cc3ccccc3)c2ncn1C1CCOCC1`: in data set [2], the t1/2 turned out to be 5.2 min. In addition, the permeability in data set [3] is on record as 1729 10^-6 cm/s. Also, the outcome with PC-3M [4] was Active. In the data set on PC-3M [5], the pIC50 is less than 4.70.

The AC50 is the concentration giving half of the maximal activity seen. Higher therefore signals activity only at high concentration. The pIC50 is the negative decadic logarithm of the IC50, by convention in mol/L.
